According to publication PMC4269301 (International journal of peptide research and therapeutics, 2014):

Legend:
adenylyl cyclase (AC) = assay: Adenylyl cyclase activity in membranes from WT-β2AR cells; format: biochemical; details: 100 μM peptide, 10 min, 30 °C
[1] = system: GRK site pS-(355,356) of the β2AR in WT-β2AR cells; assay: Intact-cell GRK site phosphorylation of the β2AR; format: cell-based; details: 100 μM, 20 min pretreatment, 20 nM ISO
[2] = system: PKA site pS-262 of the β2AR in WT-β2AR cells; assay: Intact-cell PKA site phosphorylation of the β2AR; format: cell-based; details: 100 μM, 20 min pretreatment, 20 nM ISO
How it was run: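 HEK293 cells stably expressing FLAG-β2AR (2–4 pmol/mg) on poly-L-lysine; 20 min with 100 μM TAT-tagged peptide, TAT or DMSO, then 20 nM ISO in 0.1 mM ascorbate/1 mM thiourea pH 7, or carrier, 5 min at 37 °C. Lysates on 12 % SDS-PAGE, immunoblot anti-pS262, reprobed anti-C-tail for normalisation. ≥4 experiments in duplicate, % of control.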

Structure (SMILES): CC(=O)NCC(=O)N[C@@H](CCCNC(=N)N)C(=O)N[C@@H](CCCCN)C(=O)N[C@@H](CCCCN)C(=O)N[C@@H](CCCNC(=N)N)C(=O)N[C@@H](CCCNC(=N)N)C(=O)N[C@@H](CCC(N)=O)C(=O)N[C@@H](CCCNC(=N)N)C(=O)N[C@@H](CCCNC(=N)N)C(=O)N[C@@H](CCCNC(=N)N)C(=O)N1CCC[C@H]1C(=O)N1CCC[C@H]1C(=O)N[C@@H](CCC(N)=O)C(N)=O [TAT]
- Effect on ISO-stimulated AC activity (adenylyl cyclase (AC); 1 μM ISO): without effect
- Effect on FSK-stimulated AC activity (adenylyl cyclase (AC); 20 μM FSK): without effect
- Effect on GRK phosphorylation of β2AR in intact cells [1]: did not inhibit
- Effect on PKA site (S262) phosphorylation of the β2AR in intact cells [2]: did not inhibit
